Measured values reported in ChEMBL document CHEMBL3044834, “Novel protoporphyrinogen oxidase inhibitors: 3H-pyrazolo[3,4-d][1,2,3]triazin-4-one derivatives” (J Agric Food Chem, 2008).

What was measured:
Format in all cases: functional
[1] = test system: Brassica rapa subsp. oleifera; test: Herbicidal activity against Brassica rapa subsp. oleifera assessed as inhibition of fresh weed plant weight at 1500 g/ha using post-emergence treatment protocol
How it was run: (§1)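 Test compounds made up as emulsions by dissolving in 100 µL N,N-dimethylformamide, then adding a little Tween 20 and water. For post-emergence, weed seedlings at one leaf and one stem were sprayed at the same rates as the pre-emergence test. Fresh weight was recorded 15 days after treatment and expressed as percent inhibition versus controls. All treatments were run in triplicate.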

Echinochloa crus-galli [2] = test: Herbicidal activity against Echinochloa crus-galli (barnyard grass) assessed as inhibition of fresh weed plant weight at 1500 g/ha using pre-emergence treatment protocol
Amaranthus retroflexus [3] = test: Herbicidal activity against Amaranthus retroflexus assessed as inhibition of fresh weed plant weight at 1500 g/ha using post-emergence treatment protocol; how it was run: as §1
Digitaria sanguinalis [4] = test: Herbicidal activity against Digitaria sanguinalis (hairy crabgrass) assessed as inhibition of fresh weed plant weight at 750 g/ha using post-emergence treatment protocol; how it was run: as §1
[5] = test system: Brassica rapa subsp. oleifera; test: Herbicidal activity against Brassica rapa subsp. oleifera assessed as inhibition of fresh weed plant weight at 750 g/ha using pre-emergence treatment protocol
Echinochloa crus-galli [6] = test: Herbicidal activity against Echinochloa crus-galli (barnyard grass) assessed as inhibition of fresh weed plant weight at 187.5 g/ha using post-emergence treatment protocol; how it was run: as §1
[7] = test system: Brassica rapa subsp. oleifera; test: Herbicidal activity against Brassica rapa subsp. oleifera assessed as inhibition of fresh weed plant weight at 187.5 g/ha using pre-emergence treatment protocol
Amaranthus retroflexus [8] = test: Herbicidal activity against Amaranthus retroflexus assessed as inhibition of fresh weed plant weight at 750 g/ha using pre-emergence treatment protocol; how it was run: as §1
Echinochloa crus-galli [9] = test: Herbicidal activity against Echinochloa crus-galli (barnyard grass) assessed as inhibition of fresh weed plant weight at 750 g/ha using pre-emergence treatment protocol
Digitaria sanguinalis [10] = test: Herbicidal activity against Digitaria sanguinalis (hairy crabgrass) assessed as inhibition of fresh weed plant weight at 187.5 g/ha using pre-emergence treatment protocol
Digitaria sanguinalis [11] = test: Herbicidal activity against Digitaria sanguinalis (hairy crabgrass) assessed as inhibition of fresh weed plant weight at 375 g/ha using post-emergence treatment protocol; how it was run: as §1
[12] = test system: Brassica rapa subsp. oleifera; test: Herbicidal activity against Brassica rapa subsp. oleifera assessed as inhibition of fresh weed plant weight at 750 g/ha using post-emergence treatment protocol; how it was run: as §1
Digitaria sanguinalis [13] = test: Herbicidal activity against Digitaria sanguinalis (hairy crabgrass) assessed as inhibition of fresh weed plant weight at 1500 g/ha using post-emergence treatment protocol; how it was run: as §1
[14] = test system: Brassica rapa subsp. oleifera; test: Herbicidal activity against Brassica rapa subsp. oleifera assessed as inhibition of fresh weed plant weight at 375 g/ha using post-emergence treatment protocol; how it was run: as §1
Echinochloa crus-galli [15] = test: Herbicidal activity against Echinochloa crus-galli (barnyard grass) assessed as inhibition of fresh weed plant weight at 750 g/ha using post-emergence treatment protocol; how it was run: as §1
[16] = test system: Brassica rapa subsp. oleifera; test: Herbicidal activity against Brassica rapa subsp. oleifera assessed as inhibition of fresh weed plant weight at 187.5 g/ha using post-emergence treatment protocol; how it was run: as §1
Amaranthus retroflexus [17] = test: Herbicidal activity against Amaranthus retroflexus assessed as inhibition of fresh weed plant weight at 375 g/ha using post-emergence treatment protocol; how it was run: as §1
Echinochloa crus-galli [18] = test: Herbicidal activity against Echinochloa crus-galli (barnyard grass) assessed as inhibition of fresh weed plant weight at 375 g/ha using pre-emergence treatment protocol; how it was run: as §1
Amaranthus retroflexus [19] = test: Herbicidal activity against Amaranthus retroflexus assessed as inhibition of fresh weed plant weight at 187.5 g/ha using post-emergence treatment protocol; how it was run: as §1
Digitaria sanguinalis [20] = test: Herbicidal activity against Digitaria sanguinalis (hairy crabgrass) assessed as inhibition of fresh weed plant weight at 750 g/ha using pre-emergence treatment protocol
Digitaria sanguinalis [21] = test: Herbicidal activity against Digitaria sanguinalis (hairy crabgrass) assessed as inhibition of fresh weed plant weight at 1500 g/ha using pre-emergence treatment protocol
Echinochloa crus-galli [22] = test: Herbicidal activity against Echinochloa crus-galli (barnyard grass) assessed as inhibition of fresh weed plant weight at 375 g/ha using post-emergence treatment protocol; how it was run: as §1
Echinochloa crus-galli [23] = test: Herbicidal activity against Echinochloa crus-galli (barnyard grass) assessed as inhibition of fresh weed plant weight at 1500 g/ha using post-emergence treatment protocol; how it was run: as §1
Amaranthus retroflexus [24] = test: Herbicidal activity against Amaranthus retroflexus assessed as inhibition of fresh weed plant weight at 750 g/ha using post-emergence treatment protocol; how it was run: as §1
[25] = test system: Brassica rapa subsp. oleifera; test: Herbicidal activity against Brassica rapa subsp. oleifera assessed as inhibition of fresh weed plant weight at 375 g/ha using pre-emergence treatment protocol
Amaranthus retroflexus [26] = test: Herbicidal activity against Amaranthus retroflexus assessed as inhibition of fresh weed plant weight at 1500 g/ha using pre-emergence treatment protocol
Amaranthus retroflexus [27] = test: Herbicidal activity against Amaranthus retroflexus assessed as inhibition of fresh weed plant weight at 187.5 g/ha using pre-emergence treatment protocol
Digitaria sanguinalis [28] = test: Herbicidal activity against Digitaria sanguinalis (hairy crabgrass) assessed as inhibition of fresh weed plant weight at 375 g/ha using pre-emergence treatment protocol
Amaranthus retroflexus [29] = test: Herbicidal activity against Amaranthus retroflexus assessed as inhibition of fresh weed plant weight at 375 g/ha using pre-emergence treatment protocol
Digitaria sanguinalis [30] = test: Herbicidal activity against Digitaria sanguinalis (hairy crabgrass) assessed as inhibition of fresh weed plant weight at 187.5 g/ha using post-emergence treatment protocol; how it was run: as §1
Echinochloa crus-galli [31] = test: Herbicidal activity against Echinochloa crus-galli (barnyard grass) assessed as inhibition of fresh weed plant weight at 187.5 g/ha using pre-emergence treatment protocol; how it was run: as §1
[32] = test system: Brassica rapa subsp. oleifera; test: Herbicidal activity against Brassica rapa subsp. oleifera assessed as inhibition of fresh weed plant weight at 1500 g/ha using pre-emergence treatment protocol

SMILES | inhibition at 1500 g/ha [1] [%] | inhibition at 1500 g/ha (Echinochloa crus-galli [2]) [%] | inhibition at 1500 g/ha (Amaranthus retroflexus [3]) [%] | inhibition at 750 g/ha (Digitaria sanguinalis [4]) [%] | inhibition at 750 g/ha [5] [%] | inhibition at 187.5 g/ha (Echinochloa crus-galli [6]) [%] | inhibition at 187.5 g/ha [7] [%] | inhibition at 750 g/ha (Amaranthus retroflexus [8]) [%] | inhibition at 750 g/ha (Echinochloa crus-galli [9]) [%] | inhibition at 187.5 g/ha (Digitaria sanguinalis [10]) [%] | inhibition at 375 g/ha (Digitaria sanguinalis [11]) [%] | inhibition at 750 g/ha [12] [%] | inhibition at 1500 g/ha (Digitaria sanguinalis [13]) [%] | inhibition at 375 g/ha [14] [%] | inhibition at 750 g/ha (Echinochloa crus-galli [15]) [%] | inhibition at 187.5 g/ha [16] [%] | inhibition at 375 g/ha (Amaranthus retroflexus [17]) [%] | inhibition at 375 g/ha (Echinochloa crus-galli [18]) [%] | inhibition at 187.5 g/ha (Amaranthus retroflexus [19]) [%] | inhibition at 750 g/ha (Digitaria sanguinalis [20]) [%] | also measured
C=CCN1C(=O)COc2cc(F)c(-n3nnc4c(cnn4CCC)c3=O)cc21 | 97.5 | 86.4 | 100 | 33.3 | 100 | 1.5 | 26.9 | 100 | 62.8 | 37 | 25 | 78.9 | 52.8 | 45.1 | 7.3 | 12.6 | 100 | 55 | 48.8 | 71.7 | inhibition at 1500 g/ha (Digitaria sanguinalis [21]): 90.7%; inhibition at 375 g/ha (Echinochloa crus-galli [22]): 2.3%; inhibition at 1500 g/ha (Echinochloa crus-galli [23]): 20.1%; inhibition at 750 g/ha (Amaranthus retroflexus [24]): 100%; inhibition at 375 g/ha [25]: 82.8%; inhibition at 1500 g/ha (Amaranthus retroflexus [26]): 100%; inhibition at 187.5 g/ha (Amaranthus retroflexus [27]): 67.2%; inhibition at 375 g/ha (Digitaria sanguinalis [28]): 67.4%; inhibition at 375 g/ha (Amaranthus retroflexus [29]): 77%; inhibition at 187.5 g/ha (Digitaria sanguinalis [30]): 8.3%; inhibition at 187.5 g/ha (Echinochloa crus-galli [31]): 42.9%; inhibition at 1500 g/ha [32]: 100%
C=CCN1C(=O)COc2cc(F)c(-n3nnc4nn(CCC)cc4c3=O)cc21 | 50.3 | 60.4 | 100 | 0 | 69.4 | 0 | 13.4 | 100 | 35.9 | 4.3 | 0 | 33.7 | 0 | 29.1 | 5.4 | 0 | 85.4 | 16 | 7.3 | 54.3 | inhibition at 1500 g/ha (Digitaria sanguinalis [21]): 78.6%; inhibition at 375 g/ha (Echinochloa crus-galli [22]): 2.4%; inhibition at 1500 g/ha (Echinochloa crus-galli [23]): 11.2%; inhibition at 750 g/ha (Amaranthus retroflexus [24]): 100%; inhibition at 375 g/ha [25]: 55.2%; inhibition at 1500 g/ha (Amaranthus retroflexus [26]): 100%; inhibition at 187.5 g/ha (Amaranthus retroflexus [27]): 27.9%; inhibition at 375 g/ha (Digitaria sanguinalis [28]): 39.1%; inhibition at 375 g/ha (Amaranthus retroflexus [29]): 100%; inhibition at 187.5 g/ha (Digitaria sanguinalis [30]): 0%; inhibition at 187.5 g/ha (Echinochloa crus-galli [31]): 10.8%; inhibition at 1500 g/ha [32]: 88.7%
C=CCOc1cc(-n2nnc3c(cnn3CC=C)c2=O)c(F)cc1Cl | 10.3 | 30.1 | 100 | 11.1 | 16.4 | 2.4 | 9 | 34.4 | 16.9 | 0 | 0 | 2.9 | 23.1 | 0 | 22 | 0 | 85.4 | 10 | 12.2 | 4.3 | inhibition at 1500 g/ha (Digitaria sanguinalis [21]): 10.5%; inhibition at 375 g/ha (Echinochloa crus-galli [22]): 18%; inhibition at 1500 g/ha (Echinochloa crus-galli [23]): 32.3%; inhibition at 750 g/ha (Amaranthus retroflexus [24]): 100%; inhibition at 375 g/ha [25]: 11.9%; inhibition at 1500 g/ha (Amaranthus retroflexus [26]): 60.1%; inhibition at 187.5 g/ha (Amaranthus retroflexus [27]): 1.6%; inhibition at 375 g/ha (Digitaria sanguinalis [28]): 0%; inhibition at 375 g/ha (Amaranthus retroflexus [29]): 27.9%; inhibition at 187.5 g/ha (Digitaria sanguinalis [30]): 0%; inhibition at 187.5 g/ha (Echinochloa crus-galli [31]): 6.5%; inhibition at 1500 g/ha [32]: 30.5%
C#CCOc1cc(-n2nnc3nn(CC=C)cc3c2=O)c(F)cc1Cl | 70.3 | 40.9 | 100 | 13.9 | 37.3 | 0 | 16.4 | 93.4 | 19.5 | 2.2 | 8.3 | 36.6 | 36.1 | 18.9 | 9.3 | 2.9 | 100 | 0 | 22 | 47.8 | inhibition at 1500 g/ha (Digitaria sanguinalis [21]): 79.6%; inhibition at 375 g/ha (Echinochloa crus-galli [22]): 0.5%; inhibition at 1500 g/ha (Echinochloa crus-galli [23]): 20.3%; inhibition at 750 g/ha (Amaranthus retroflexus [24]): 100%; inhibition at 375 g/ha [25]: 25.4%; inhibition at 1500 g/ha (Amaranthus retroflexus [26]): 100%; inhibition at 187.5 g/ha (Amaranthus retroflexus [27]): 41%; inhibition at 375 g/ha (Digitaria sanguinalis [28]): 6.5%; inhibition at 375 g/ha (Amaranthus retroflexus [29]): 90.2%; inhibition at 187.5 g/ha (Digitaria sanguinalis [30]): 0%; inhibition at 187.5 g/ha (Echinochloa crus-galli [31]): 0%; inhibition at 1500 g/ha [32]: 65.8%
C=CCOc1cc(-n2nnc3nn(CC=C)cc3c2=O)c(F)cc1Cl | 60.8 | 39.6 | 100 | 44.4 | 23.9 | 14.1 | 3 | 100 | 22.1 | 0 | 33.3 | 32.6 | 60.7 | 8.6 | 18 | 6.3 | 100 | 18.4 | 36.6 | 8.7 | inhibition at 1500 g/ha (Digitaria sanguinalis [21]): 18%; inhibition at 375 g/ha (Echinochloa crus-galli [22]): 16.1%; inhibition at 1500 g/ha (Echinochloa crus-galli [23]): 35.8%; inhibition at 750 g/ha (Amaranthus retroflexus [24]): 100%; inhibition at 375 g/ha [25]: 13.4%; inhibition at 1500 g/ha (Amaranthus retroflexus [26]): 100%; inhibition at 187.5 g/ha (Amaranthus retroflexus [27]): 100%; inhibition at 375 g/ha (Digitaria sanguinalis [28]): 4.3%; inhibition at 375 g/ha (Amaranthus retroflexus [29]): 100%; inhibition at 187.5 g/ha (Digitaria sanguinalis [30]): 22.2%; inhibition at 187.5 g/ha (Echinochloa crus-galli [31]): 0%; inhibition at 1500 g/ha [32]: 50.7%
C#CCN1C(=O)COc2cc(F)c(-n3nnc4c(cnn4CCC)c3=O)cc21 | 90.7 | 95.4 | 99.6 | 16.7 | 82.1 | 0.5 | 63.4 | 100 | 87 | 80.4 | 5.6 | 70.3 | 33.9 | 64.6 | 61 | 35.4 | 41.5 | 80.1 | 14.6 | 93.5 | inhibition at 1500 g/ha (Digitaria sanguinalis [21]): 100%; inhibition at 375 g/ha (Echinochloa crus-galli [22]): 19%; inhibition at 1500 g/ha (Echinochloa crus-galli [23]): 91.5%; inhibition at 750 g/ha (Amaranthus retroflexus [24]): 87.8%; inhibition at 375 g/ha [25]: 67.9%; inhibition at 1500 g/ha (Amaranthus retroflexus [26]): 100%; inhibition at 187.5 g/ha (Amaranthus retroflexus [27]): 37.7%; inhibition at 375 g/ha (Digitaria sanguinalis [28]): 91.3%; inhibition at 375 g/ha (Amaranthus retroflexus [29]): 73.8%; inhibition at 187.5 g/ha (Digitaria sanguinalis [30]): 0%; inhibition at 187.5 g/ha (Echinochloa crus-galli [31]): 43.7%; inhibition at 1500 g/ha [32]: 98.1%
